Assay results pooled from the literature.
Cell line: SW-620

| Structure (SMILES) | read-out | technique | concentration | time | setting | quantity | value |
| --- | --- | --- | --- | --- | --- | --- | --- |
| COc1ccc(C(=O)/C=C/c2cccc(Br)c2)cc1S(N)(=O)=O | cell growth or viability | SRB | 10 µM | – | – | inhibition | 120% |
| Cc1cc(C)n(C(=S)[S][Au][PH](CCCCCC[PH]([Au][S]C(=S)n2nc(C)cc2C)(c2ccccc2)c2ccccc2)(c2ccccc2)c2ccccc2)n1 | cell growth or viability | – | – | – | – | GI50 | 1.26 µM |
| O=C(/C=C/c1ccc2c(=O)n(Cc3ccc(F)cc3)cnc2c1)NO | cell growth or viability | SRB | – | 48 h | – | IC50 | 1.03 µM |
| COc1cccc(Oc2ccccc2NC(=O)CNC(=O)c2cccc3ccccc23)c1 | cell growth or viability | SRB | – | 48 h | – | GI50 | 0.166 µM |
| O=C(/C=C/c1ccc2ncn(Cc3ccc(Cl)cc3)c(=O)c2c1)NO | cell growth or viability | SRB | – | 48 h | – | IC50 | 2.57 µM |
| CC(C)C[C@H](NC(=O)[C@H](Cc1ccccc1)NC(=O)c1cnccn1)B(O)O | cell growth or viability | ATP luminescence | – | – | – | IC50 | 0.009 µM |
| O=C(/C=C/c1ccc2c(=O)n(CCO)cnc2c1)NO | cell growth or viability | SRB | – | 48 h | – | IC50 | 3.68 µM |
| Cn1cc(-c2ccc(-c3cncc(Cl)c3N3CCC4(CCNC4=O)CC3)cc2)cn1 | colony formation | – | – | 14 days | 3D culture | GI50 | 0.14 µM |
| COc1ccc(C(=O)/C=C/c2cccc(Cl)c2Cl)cc1S(N)(=O)=O | cell growth or viability | SRB | 10 µM | – | – | inhibition | 147% |
| O=C(O)C[C@H](O)C[C@H](O)/C=C/c1c(C2CC2)nc2ccccc2c1-c1ccc(F)cc1 | cell growth or viability | SRB | – | 72 h | – | IC50 | 0.54 mg/L |
| CC(=O)Nc1cccc(-n2c(=O)n(C3CC3)c(=O)c3c(Nc4ccc(I)cc4F)n(C)c(=O)c(C)c32)c1 | cell growth or viability | resazurin | 780 pM | 72 h | – | viability | 71.7% |
| COc1ccc(C(=O)/C=C/c2ccccc2Br)cc1S(N)(=O)=O | cell growth or viability | SRB | 10 µM | – | – | inhibition | 146% |
| CCn1cnc2cc(/C=C/C(=O)NO)ccc2c1=O | cell growth or viability | SRB | – | 48 h | – | IC50 | 2.97 µM |
| COc1ccc(C(=O)/C=C/c2ccc3c(c2)OCCO3)cc1S(N)(=O)=O | cell growth or viability | SRB | 10 µM | – | – | inhibition | 68% |
| CC(C)n1c(/C=C/C(O)CC(O)CC(=O)O)c(-c2ccc(F)cc2)c2ccccc21 (centres unmarked) | cell growth or viability | SRB | – | 72 h | – | IC50 | 0.49 mg/L |
| O=C(/C=C/c1ccc2c(=O)n(CCCl)cnc2c1)NO | cell growth or viability | SRB | – | 48 h | – | IC50 | 5.65 µM |
| COc1ccc(C(=O)/C=C/c2cccnc2)cc1S(N)(=O)=O | cell growth or viability | SRB | 10 µM | – | – | inhibition | 87% |
